Shown are actives, neighbours in structure and some others; about 1.9% of the full set was active somewhere.
PLC-beta3 inh: inhibitors of human phospholipase C beta3 | AID 720704 | Q01970 | 370,000 tested, 0.18% active | Purified PLC-beta3, fluorogenic substrate, fluorescence | inhibition, % at 12.2 µM;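 further: 0% = median of compound wells on plate and 100% = full blocker control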
Target sequence (Q01970 whole entry, looked up): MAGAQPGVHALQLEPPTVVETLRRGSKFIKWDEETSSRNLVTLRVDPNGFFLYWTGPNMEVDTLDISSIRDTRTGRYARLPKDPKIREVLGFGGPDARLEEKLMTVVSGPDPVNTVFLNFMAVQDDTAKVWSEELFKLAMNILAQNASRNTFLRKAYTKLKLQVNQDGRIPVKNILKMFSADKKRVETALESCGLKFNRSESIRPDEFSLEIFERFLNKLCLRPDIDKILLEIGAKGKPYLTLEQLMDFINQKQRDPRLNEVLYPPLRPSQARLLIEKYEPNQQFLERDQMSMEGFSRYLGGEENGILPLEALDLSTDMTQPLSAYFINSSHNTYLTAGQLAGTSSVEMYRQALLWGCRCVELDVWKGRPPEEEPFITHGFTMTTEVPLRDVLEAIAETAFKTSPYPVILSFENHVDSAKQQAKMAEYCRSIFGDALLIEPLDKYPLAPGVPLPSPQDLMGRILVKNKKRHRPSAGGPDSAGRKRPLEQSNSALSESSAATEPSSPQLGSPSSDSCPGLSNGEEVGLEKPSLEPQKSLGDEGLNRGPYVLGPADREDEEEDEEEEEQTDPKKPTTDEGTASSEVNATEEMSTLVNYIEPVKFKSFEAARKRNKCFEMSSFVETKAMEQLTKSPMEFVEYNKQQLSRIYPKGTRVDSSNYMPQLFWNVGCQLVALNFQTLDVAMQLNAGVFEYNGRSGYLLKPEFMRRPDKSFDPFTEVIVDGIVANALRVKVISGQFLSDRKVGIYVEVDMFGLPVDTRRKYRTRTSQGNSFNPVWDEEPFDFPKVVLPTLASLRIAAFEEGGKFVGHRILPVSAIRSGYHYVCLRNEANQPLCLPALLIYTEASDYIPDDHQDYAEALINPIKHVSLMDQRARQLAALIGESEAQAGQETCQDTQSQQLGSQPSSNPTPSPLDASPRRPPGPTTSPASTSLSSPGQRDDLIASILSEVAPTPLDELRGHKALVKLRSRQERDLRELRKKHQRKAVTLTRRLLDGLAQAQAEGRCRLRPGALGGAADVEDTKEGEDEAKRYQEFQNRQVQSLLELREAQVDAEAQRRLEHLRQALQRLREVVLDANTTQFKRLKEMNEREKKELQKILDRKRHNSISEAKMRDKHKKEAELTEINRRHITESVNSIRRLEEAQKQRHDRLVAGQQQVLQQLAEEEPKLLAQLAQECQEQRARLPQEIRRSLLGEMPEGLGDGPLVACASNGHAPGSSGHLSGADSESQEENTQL
sPLA2-III inh: Blocks human group III sPLA2 activity. QFRET BODIPY PC-A2 liposome hydrolysis, fluorescence. inhibition, % at 12.2 µM. 370,000 tested, 0.56% active. AID 743126;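 active means inhibition above mean plus 3 SD of compounds lying within the high and low control bounds, cut at about 19% in these data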;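 further: 0% = median of test compound wells and 100% = no enzyme DMSO wells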
proCasp3 act: activators of human procaspase-3. P42574. recombinant procaspase-3 D3A, Ac-DEVD-pNA absorbance 405 nm. activation, % at 8.5 µM. 330,000 tested, 0.11% active;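 active means activation above the mean of all tested compounds plus 3 SD, cut at about 21% in these data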;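 further: 0% = DMSO alone and 100% = DMSO wells spiked with extra 5 µM PC-3 D3A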
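Assay system – Procaspase-3 D3A mutant, all three cleavage aspartates alanine · Controls – DMSO-only low control, 5 µM PC-3 D3A high control · Schedule – 1 h compound preincubation, 2 h substrate hydrolysis at 25 °C · Signal – 405 nm absorbance of p-nitroaniline, reads at 0 and 120 min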
procasp7 counter: activates human procaspase-7, counter-screen for procaspase-3 activators; recombinant procaspase-7, Ac-DEVD-pNA absorbance 405 nm; D23A/D198A/D206A triple mutant, cannot self-cleave; scale: DMSO 0, 5 µM enzyme 100; activation, % at 8.5 µM; 330,000 tested, 0.093% active; AID 463210;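 active means percent activation above the screen-wide mean plus 3 SD, cut at about 25% in these data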
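buffer or medium = Zinc-free HEPES/NaCl buffer, pH 7.4 | material = Procaspase-7 triple mutant (PC-7 D3A) | input = 2 µM procaspase-7 mutant as dispensed | signal = Epi-absorbance of released pNA at 405 nm, two timepoints | timing = 1 h preincubation, 2 h reaction | replicates = singlicate compound testing | evaluation = % activation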
Arrestin-AP2 inh: human beta-arrestin and AP2 interaction inhibition; FITC-arrestin peptide / GST-AP2 beads, flow cytometry; AP2 beta2 appendage carries R879A mutation; inhibition, % at 10 µM; 340,000 tested, 0.31% active;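 active means inhibition above a set limit, near 3 SD of compounds lacking own fluorescence, cut at about 54% in these data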;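 further: plate controls were DMSO wells for no effect and 5 µM unlabelled arrestin peptide for full effect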
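test system = AP2 appendage R879A on GSH beads | buffer or medium = PBS plus Tween 20 (0.05%) and BSA (0.1%) | incubation = 12 min plus 1 h, RT | detection = bead flow cytometry, FITC channel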
PLCg1 inh: PLC-gamma1 (human) inhibition, primary screen; 370,000 tested, 0.84% active; inhibition, % at 12.2 µM; purified PLC-gamma1, fluorogenic substrate, fluorescence; P19174; AID 720700; in the data active means inhibition above about 9.5%
PLCgamma1 ctr: counter-screen for PLC-beta3 inhibitors: inhibitors of human PLC-gamma1; purified PLC-gamma1, fluorogenic substrate, fluorescence; shares compounds with PLCg1 inh; AID 743258; 3,300 tested, 3.1% active; inhibition, % at 12.3 µM; in the data active means inhibition above about 9.5%
PLCbeta3 conf: human PLC-beta3 inhibition, confirmation; 3,300 tested, 1% active; shares compounds with PLCg1 inh; inhibition, % at 12.3 µM; purified PLC-beta3, fluorogenic substrate fluorescence; AID 743261
* hit, by the source's call; . = no result shown. Unless noted, no stated cut-off is given here; in the data, active means inhibition above about 11%; inactive means the rest.

SMILES	PLC-beta3 inh	sPLA2-III inh	proCasp3 act	procasp7 counter	Arrestin-AP2 inh	PLCg1 inh	PLCgamma1 ctr	PLCbeta3 conf
c1csc(C(c2nnnn2C2CCCCC2)N2CCN(c3nc4ccccc4s3)CC2)c1 (stereo not given)	5.6	2.5	.	.	13.6	10.9*	-1.4	1.5
Cc1cc2ncn(S(=O)(=O)N3CCCCC3)c2cc1C	-2.5	2.0	14.4	-8.4	21.5	-1.2	.	.
COC(=O)[C@]12C[C@H](CC(=O)NCCc3ccccc3OC)C(=O)N(Cc3cccc4ccccc34)C1=C[C@H](COCc1ccccc1)O[C@@H]2C	-5.1	-8.4	.	.	.	2.6	.	.
Cc1ccc2c(c1)C1NC(=S)NC(C)(O2)C1C(=O)Nc1ccc(Cl)cc1 (stereo not given)	10.1	7.3	7.7	-0.7	-25.1	6.9	.	.
Cc1cc(C)cc(OCC(=O)NN2C(=O)c3ccccc3C2=O)c1	-1.8	-2.3	2.2	4.0	5.7	-2.7	.	.
Cc1cc(Cl)ccc1OC(C)C(=O)N1CCCN(C(=O)C(C)Oc2ccc(Cl)cc2C)CC1 (stereo not given)	4.5	-31.4	1.4	5.3	-5.1	10.4*	-5.4	-4.4
COc1cc2c(cc1OC)C(c1ccc(SC)cc1)CC(=O)N2 (stereo not given)	-6.0	4.8	2.3	0.1	4.5	-0.9	.	.
O=C(NCc1ccccc1)C1(C(=O)C2CC2)CC(c2ccccc2C(F)(F)F)=NO1 (stereo not given)	-0.2	2.2	.	.	.	1.6	.	.
O=C1CC(c2ccccc2)Sc2ccccc2N1 (stereo not given)	0.1	0.1	1.4	3.7	10.5	10.2*	-8.1	-5.4
Cc1ccc2cc(C#N)c(SCC(=O)N3CCCc4ccccc43)nc2c1	1.1	3.3	-2.0	-2.2	2.4	0.8	.	.
N#CCC[C@H]1CC[C@]2(CCCN(C(=O)c3ccco3)C2)O1	1.7	2.2	.	.	.	1.5	.	.
Cc1ccc(/C=C/C(=O)O)cc1S(=O)(=O)NC1CCS(=O)(=O)C1 (stereo not given)	8.3	6.1	4.1	-2.6	50.4	11.2*	-0.5	1.2
CC(C)C(C)NC(=O)COC(=O)C1CCN(S(=O)(=O)c2ccc3c(c2)OCCO3)CC1 (stereo not given)	-1.6	12.8	5.8	9.4	-23.7	11.1*	-5.5	-1.3
c1ccc(-c2ccc3c(n2)CCCN3Cc2ccccn2)cc1	-209.4	1.5	.	.	.	-170.0	.	.
CCOC(=O)COc1nc2ccc(Br)cc2c(-c2ccccc2)c1C(C)=O	-2.7	-0.3	4.9	-1.1	-5.0	9.8*	-5.1	-4.0
Cc1cc2ncn(S(=O)(=O)N3CCOCC3)c2cc1C	14.2*	0.5	2.1	-9.8	24.5	6.2	-2.0	-1.6
Cc1ccc(C(=O)n2ccc3ccc(-c4ccc5ccn(Cc6ccc(C#N)cc6)c5c4)cc32)cc1	-134.7	0.7	.	.	.	-86.0	.	.
FC(F)(F)c1cc(CO[C@@H]2CCCN[C@@H]2c2ccccc2)cc(C(F)(F)F)c1	9.2	-6.5	4.7	8.1	-2.3	10.1*	-9.7	-1.8
CN(Cc1cn(C)nc1-c1ccc(Oc2ccccc2)cc1)Cc1cnc2ccccn12	-2.8	0.1	-6.5	0.9	6.0	5.2	.	.
COC(=O)[C@]12C[C@H](CC(=O)NCc3cccc4ccccc34)C(=O)N(Cc3ccc(Cl)cc3Cl)C1=C[C@H](C(C)(C)C)O[C@@H]2C	0.1	-9.4	.	.	.	1.3	.	.
CC(C)NCC(=O)NC12CC3CC(CC(C3)C1)C2	-1.4	-3.6	3.1	2.6	-27.4	-0.3	.	.
NC(=O)SCC(=O)Nc1ccc(Cl)cc1	2.0	-2.9	-22.4	-10.6	18.2	0.5	.	.
O=C(CSc1nnc(-c2ccccc2)n1Cc1ccco1)Nc1ccc(OCc2ccccc2)cc1	6.8	-7.1	.	.	.	11.4*	0.7	0.1
O=C(/C=C/c1ccc(S(=O)(=O)NCc2ccco2)cc1)N1CCN(c2ccccc2)CC1	-0.9	-23.1	-3.4	1.5	-12.5	1.1	.	.
C(=C\c1ccccc1)/C=N/n1cnnc1	-2.5	9.4	4.5	4.8	0.5	10.3*	7.8	3.6
SMILES	PLC-beta3 inh	sPLA2-III inh	proCasp3 act	procasp7 counter	Arrestin-AP2 inh	PLCg1 inh	PLCgamma1 ctr	PLCbeta3 conf
Cc1cccc(OCCC(=O)Nc2ccc(F)c(F)c2)c1	-0.3	-10.4	6.1	3.8	12.1	9.7*	-1.2	1.6
COc1ccc(CS(=O)(=O)c2ncn[nH]2)cc1	5.7	0.9	2.4	-8.3	-10.8	36.8*	20.3*	-3.2
Cc1cnc(C(=O)OCC(=O)NCc2ccc3c(c2)OCO3)cn1	11.5*	3.8	10.4	-4.4	5.5	3.3	-3.2	-3.5
Cc1cnc(C(=O)OCC(=O)NCc2cccc(Cl)c2)cn1	-1.2	-4.8	-1.4	-2.1	-4.4	0.6	.	.
CCOc1ccc2nc(SCC(=O)Nc3ncccn3)[nH]c2c1	5.3	6.5	-1.2	2.4	-6.9	10.9*	-4.7	-2.1
CCOC(=O)Cc1csc(SCC(=O)c2c(N)n(CC(C)C)c(=O)n(C)c2=O)n1	0.3	0.4	-3.3	1.5	5.4	10.4*	-2.0	2.1
Cc1ccc(OCCn2ccnc2)c([N+](=O)[O-])c1	-0.8	0.4	11.0	8.8	-0.4	13.4*	-0.8	0.2
COc1cc(CN2CCC(C)CC2)ccc1OCc1ccccc1	-1.6	-9.2	-3.6	5.2	-0.1	15.5*	5.0	4.1
CN1CCN(CC(=O)Nc2c(C(=O)C3CC3)oc3ccccc23)CC1	5.2	-2.3	12.0	7.3	-1.2	10.7*	-4.0	-0.5
CCn1c(C)nnc1SCC(=O)Nc1ccc2c(c1)OCCO2	-0.3	0.4	-0.7	-3.2	-2.6	9.9*	-8.9	0.7
O=C(OCc1cn(Cc2ccc(F)cc2)nn1)N1CCCC1	6.0	15.4	.	.	.	8.4	.	.
COc1ccc(OCCNc2cc(N3CCCCC3)ccc2[N+](=O)[O-])cc1	2.6	-2.6	-4.6	-5.3	0.3	0.8	.	.
Cc1cc(C)cc(NC(=O)C2(C(=O)C3CC3)CC(c3ccccc3C(F)(F)F)=NO2)c1 (stereo not given)	1.7	-2.4	.	.	.	-1.7	.	.
Cc1cc(C(O)c2ncc(-c3ccccc3F)[nH]2)ccc1F (stereo not given)	4.8	4.7	.	.	.	0.0	.	.
COc1cccc(NC(=O)C2CCCN2C(=O)NCc2ccccc2OC)c1 (stereo not given)	1.3	1.7	.	.	.	-2.4	.	.
Cc1cccc(-n2c(Cc3ccccc3)nnc2SCC(=O)N2CCOCC2)c1	4.4	11.7	6.2	5.4	-5.0	13.6*	-5.0	-2.8
